High-throughput results as filed in PubChem BioAssay.
Tn7 DDE FP: DD(E)-Tn7 binding inhibition, primary FP screen. P02675. FP displacement of FITC-Tn7 peptide from fibrin DD(E); 0% = median of compound wells per plate. inhibition, % at 8.3 µM. 370,000 tested, 0.13% active;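 active means inhibition above the mean of compounds falling within the control limits plus 3 SD of them, cut at about 14% in these data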
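Assay system: Fibrin-DD(E) protein isolated from polymerized human fibrin clots; read-out basis: percent inhibition; medium: Tris/NaCl/CaCl2 buffer, pH 7.8; signal: FP measurement; incubation: 10 min plus 3 h, room temperature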
TCR-CD3 inh: blocks the human TCR-CD3 interaction. 360,000 tested, 0.37% active. AID 651800. TAMRA-labeled TCR probe fluorescence, biochemical. inhibition, % at 9.4 µM; in the data active means inhibition above about 19%;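 further: recombinant mutant TCR 2C K166C tagged with TAMRA read by polarization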
HTRA1 inhibitor: blocks human HTRA1 serine peptidase; Q92743; recombinant HTRA1, FP-rhodamine activity-based probe, fluorescence polarization; inhibition, % at 5.96 µM; 340,000 tested, 0.5% active; AID 504803; in the data active means inhibition above about 36%
SIAE inh: inhibitors of human sialic acid acetylesterase SIAE. 370,000 tested, 0.69% active. inhibition, % at 9.66 µM. SIAE FP-Rh probe binding, fluorescence polarization;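 active means inhibition above a cutoff: mean of compounds within the control limits plus 3 SD of those, cut at about 17% in these data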
DDE Tn6 FP inh: disrupts Tn6 cyclic peptide binding to fibrin D-Dimer-E complex. inhibition, % at 8.3 µM. 370,000 tested, 0.21% active. Fibrin DD(E) TRITC-Tn6 fluorescence polarization displacement. AID 720509;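 active means inhibition above a per-campaign cutoff: mean of compounds within control limits plus 3 SD, cut at about 15% in these data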
ABHD4 inh: ABHD4 (mouse) inhibition, primary FP screen; Q8VD66; purified mABHD4, FP-Rh probe fluorescence polarization; inhibition, % at 8.92 µM; 370,000 tested, 0.54% active; AID 720543;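 active means inhibition exceeding the mean over every tested compound plus 3 SD, cut at about 30% in these data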
Target sequence (Q8VD66 whole entry, looked up): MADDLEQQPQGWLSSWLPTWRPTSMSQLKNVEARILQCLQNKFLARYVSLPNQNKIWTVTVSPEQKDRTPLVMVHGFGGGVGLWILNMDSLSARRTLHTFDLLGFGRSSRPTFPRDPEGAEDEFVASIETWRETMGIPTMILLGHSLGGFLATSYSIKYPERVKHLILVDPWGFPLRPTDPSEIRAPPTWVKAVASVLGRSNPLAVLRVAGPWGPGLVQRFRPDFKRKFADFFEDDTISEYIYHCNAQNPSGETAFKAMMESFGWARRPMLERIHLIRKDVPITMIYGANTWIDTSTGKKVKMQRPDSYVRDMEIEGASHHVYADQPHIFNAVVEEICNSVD
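Assay system: Wild-type mouse ABHD4 protein | Medium: HEPES pH 7.0 buffer, 150 mM NaCl, 0.01% Pluronic F-127 | Incubation: Enzyme–compound pre-incubation 45 min, then probe 60 min, both 25 °C | Technique: Fluorescence polarization with parallel and perpendicular emission, 525/598 nm | Evaluation: % inhibition of FP-Rh probe binding versus controls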
ABHD4 confirm: confirmation of mouse ABHD4 inhibitors; inhibition, % at 8.92 µM; 1,800 tested, 55% active; AID 720658; shares compounds with ABHD4 inh; purified mABHD4, FP-Rh probe fluorescence polarization;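 active means mean inhibition across replicates above the hit cutoff set in the primary screen, cut at about 30% in these data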
Each line names hits and unclear results; the compound was inactive in the other large screens (follow-up assays come after a bar, where shown). Only some compounds are listed: those with a hit (about 1.8% of all), similar ones and a draw of the others.

CC(C)CN1C(=O)[C@@]2(CC(=O)N(C)C2c2ccccc2)c2cc(-n3cc(CCCC#N)nn3)ccc21 (some centres not stated)	none (no result: TCR-CD3 inh, HTRA1 inhibitor)
CCOc1cc(/C=C2\N=C(SCC)SC2=O)cc([N+](=O)[O-])c1OC(C)=O	ABHD4 inh 42.3 | ABHD4 confirm 83.5
COc1ccc2nc(Nc3nc(C)c(C(C)=O)s3)sc2c1	ABHD4 inh 35.1 | ABHD4 confirm 54.1
CCCCn1c(N)c(N(CC(C)C)C(=O)C2CCCO2)c(=O)[nH]c1=O (configuration not stated)	ABHD4 inh 31.6 | ABHD4 confirm inactive
CCOC(=O)[C@]12CCCC=C1N(Cc1ccc(OC)cc1)C(=O)[C@@H]2CC(=O)NCc1ccc(C)o1	none (no result: TCR-CD3 inh, HTRA1 inhibitor)
Oc1ccc(/C=N/Nc2nccnc2Cl)c(O)c1	ABHD4 inh 42.5 | ABHD4 confirm 45.2
C[C@H](O)[C@@H]1CN2CCc3c([nH]c4cccc(-c5ccccc5)c34)[C@@H]2C[C@@H]1N(C)C(=O)Nc1ccccc1	none (no result: TCR-CD3 inh, HTRA1 inhibitor)
Clc1cccc(-c2ccc(-c3nc4ccccn4c3NCc3ccccc3)cc2)c1	ABHD4 inh 37.2 | ABHD4 confirm 33.3
Cc1ccc(C(=O)C=Cc2cccc(C)c2)cc1	none
COc1ccc(Cl)cc1NC(=O)NNC(=O)c1ccccn1	ABHD4 inh 39.7 | ABHD4 confirm inactive
CC(C)n1cnc2c(NCc3ccccc3)cc(Cc3ccc(F)cc3)cc21	ABHD4 inh 30.7 | ABHD4 confirm inactive
O=C(O)CCC(=O)Nc1ccc(N2CCCCCC2)cc1	ABHD4 inh 31.5 | ABHD4 confirm inactive
C=CCN(C)CC#Cc1ccc(C)cc1	none (no result: TCR-CD3 inh, HTRA1 inhibitor)
Cn1c(-c2ccsc2)c(-c2cccs2)c2cc(-c3ccc4cc[nH]c4c3)ccc21	ABHD4 inh 34.9 | ABHD4 confirm 39.7
CCN1CCN(c2ccc(S(=O)(=O)N3CCCCC3)cc2NC(=O)/C=C/c2ccc(F)cc2)CC1	none
Cc1cc(C(=O)N/N=C/c2ccc([N+](=O)[O-])cc2)c2ccccc2n1	none
CN(C)c1ccc(C=c2c3cc(O)ccc3n3c2cc(-c2ccccc2)[n+]3C)cc1	none
Cc1nn(Cc2ccccc2)c2c1C(c1ccc(Cl)cc1)C(C#N)=C(N)O2 (configuration not stated)	ABHD4 inh 34.2 | ABHD4 confirm inactive
Oc1ccc(N2CCN(Cc3cc4c(cc3Br)OCCO4)CC2)cc1	ABHD4 inh 33.8 | ABHD4 confirm inactive
Cc1ccc(C(=O)NNC2=Nc3cccc4cccc2c34)cc1	ABHD4 inh 30.0 | ABHD4 confirm inactive
COc1cc(O)cc2cc3c(c(O)c12)C(=O)CC(C)(O)O3 (configuration not stated)	ABHD4 inh 38.1 | ABHD4 confirm inactive
COc1ccc(/C=C(\C#N)C(=O)NCC2CCCO2)cc1OC (configuration not stated)	none
O=C(CCNC(=O)c1ccco1)Nc1ccc(C(F)(F)F)cc1	none
O=C(c1ccccc1)N1CCC(Oc2cccnc2)CC1	none (no result: TCR-CD3 inh, HTRA1 inhibitor)
COc1cccc(/C=N/Nc2nccnc2Cl)c1O	ABHD4 inh 29.9 | ABHD4 confirm 41.1
O=C(CSc1nnc(-c2ccccn2)n1-c1ccccc1)Nc1ccc2c(c1)OCCO2	none (no result: TCR-CD3 inh, HTRA1 inhibitor)
CCCCn1c(N)c(N(CC(C)C)C(=O)c2ccc(N3C(=O)CCC3=O)cc2)c(=O)[nH]c1=O	ABHD4 inh 34.9 | ABHD4 confirm inactive
COC(=O)[C@]1(CNC(=O)c2cc(F)ccc2F)CC(=O)N(C)[C@@H]1c1ccccc1	none (no result: TCR-CD3 inh, HTRA1 inhibitor)
NC(=S)N=Nc1c(O)[nH]c2ccc(F)cc12	none
O=[N+]([O-])c1ccc(NN=Cc2ccc(O)cc2O)nc1	ABHD4 inh 29.9 | ABHD4 confirm 30.0
O=C(NC1CCCCN(Cc2cccc(C(F)(F)F)c2)C1=O)c1ccc(F)cc1 (configuration not stated)	none (no result: TCR-CD3 inh, HTRA1 inhibitor)
OC(CCN1CC2CCC(CC2)C1)(Cc1ccccc1)c1ccco1 (configuration not stated)	ABHD4 inh 36.9 | ABHD4 confirm inactive
CC(OC(=O)c1ccc(NC(=O)CC#N)cc1)C(=O)Nc1ccc2c(c1)OCCO2 (configuration not stated)	none
Oc1ccc(C=Nc2cccc3ccccc23)c(O)c1	ABHD4 inh 30.3 | ABHD4 confirm inactive
CN1CCCN(C(=O)C2CCCN(C(=O)c3ccc4c(c3)NC(=O)CS4)C2)CC1 (configuration not stated)	none (no result: TCR-CD3 inh, HTRA1 inhibitor)
Clc1cc(Cl)cc(CNC2CCC23CCCCC3)c1 (configuration not stated)	none (no result: TCR-CD3 inh, HTRA1 inhibitor)
Cc1ccc(C(=O)NC(Cc2cccc(F)c2)C(=O)O)cc1 (configuration not stated)	none
CCN(C(=S)NC(=O)c1ccco1)c1cccc2ccccc12	ABHD4 inh 35.6 | ABHD4 confirm inactive
COc1ccc(NC(=S)c2ccc(N(C)C)cc2)cc1	none
COc1cccc(/C=C2/SC(=S)N(CCCC(=O)Nc3ccc(O)cc3)C2=O)c1	none
CC1CCC2(CC1)CCN(CCCOC(=O)Nc1cccc(C(F)(F)F)c1)C2=O (configuration not stated)	none (no result: TCR-CD3 inh, HTRA1 inhibitor)
CCN(CC)C(=O)CC[C@H]1CC[C@]2(CCCN(CC3CC3)C2)O1	none (no result: TCR-CD3 inh, HTRA1 inhibitor)
C[C@@H]1C[C@H](O)CCCCCC(=O)Cc2cc(O)cc(O)c2C(=O)O1	none (no result: TCR-CD3 inh, HTRA1 inhibitor)
O=C(NN=Cc1ccc(O)cc1O)c1ccccc1NS(=O)(=O)c1cccs1	ABHD4 inh 32.6 | ABHD4 confirm 35.9
Cc1cccc(CSc2nnc(-c3ccccn3)n2N)c1	ABHD4 inh 35.8 | ABHD4 confirm inactive
CC(C)c1ccc(NC(=O)Nc2nc(C(N)C3CCCCC3)cs2)cc1 (configuration not stated)	ABHD4 inh 31.2 (no result: HTRA1 inhibitor) | ABHD4 confirm 32.1
Cc1ccc(-n2nc(C)c3c2OC(N)=C(C#N)C3c2ccco2)cc1 (configuration not stated)	ABHD4 inh 41.0 | ABHD4 confirm inactive
COc1cc(CNc2ccc(N3CCCC3)cc2)ccc1OCc1ccccc1	none
CCOC(=O)C1Nc2ccccc2C2C(O)C(O)CC12 (configuration not stated)	ABHD4 inh 51.1 | ABHD4 confirm inactive
CCN(CC)S(=O)(=O)c1ccc2c(c1)NC(=O)C1CCCN21 (configuration not stated)	ABHD4 inh 31.2 | ABHD4 confirm 43.9
C=CCn1c(-c2ccccc2)n[nH]c1=S	none
